Source: PubChem (Broad Institute)
Most compounds without a hit are left out; they make up all but 2.5% or so of the library.
E-sel inducer: induces E-selectin expression in human endothelial cells. P16581. HUVEC E-selectin immunofluorescence imaging; normalized: neutral wells 0, TNF-alpha wells 100. activation, % at 7.58 µM. hit rate 0.37% among 260,000. AID 686992;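 active = mean E-selectin-positive cell signal at least 10% of the positive control, reached in at least 60% of replicates, without over 20% cell loss; inconclusive = no rule given, readout overlaps actives, possibly toxicity-flagged; inactive = the rest, including those meeting only one limit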
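Test system: HUVEC; input: 3,000 HUVEC/well; measured by: immunofluorescence imaging; read-out: % PE-positive cells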
ERAP1 HTS inh: inhibitors of human ERAP1 aminopeptidase. hit rate 0.15% among 340,000. inhibition, % at 10.7 µM. recombinant ERAP1, Leu-AMC fluorescence, 60 min;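 active = mean replicate inhibition of at least 30%, or all replicates individually reaching that 30% level; inactive = mean below 30% and not every replicate reaching it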;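 note: 0% = neutral control wells and 100% = L-leucinethiol positive control wells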
PglD inh: PglD (C. jejuni) enzyme inhibition; hit rate 0.098% among 360,000; purified PglD enzyme, DTNB colorimetric CoA detection; inhibition, % at 12.5 µM; AID 602405; in the data active = inhibition above about 16%, passing the limit was not always enough; inconclusive = no clear call, values can overlap the other calls
DENV2 CPE rescue: protects cells from dengue virus 2 cytopathic effect; DENV2-infected cells, cytopathic effect rescue, plate reader; CPE inhibition, % at 9.99 µM; hit rate 1.7% among 350,000; AID 651640; in the data active = CPE inhibition above about 20%, passing the limit was not always enough; inconclusive = no clear call, values can overlap the other calls; tested in BHK-21 cells;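 note: 0% = median of neutral control wells and 100% = median of positive control wells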
SIRT5 block: inhibitors of human sirtuin-5 desuccinylase; Q9NXA8; Purified SirT5, succinyl-peptide AMC, trypsin-coupled fluorescence; inhibition, % at 15 µM; hit rate 1.1% among 330,000; in the data active = inhibition above about 15%; inconclusive = no clear call, values can overlap the other calls
* = called active by the depositor; ? = inconclusive; · = not tested or not shown.

SMILES | E-sel inducer | ERAP1 HTS inh | PglD inh | DENV2 CPE rescue | SIRT5 block
O=C(CN(Cc1cccs1)C(=O)CCC(=O)Nc1nccs1)NCc1ccccc1 | · | 0 | -6 | 5 | 1
CCC(=O)N[C@@H]1CC[C@@H](CC(=O)NCCN2CCCCC2)O[C@H]1CO | 0 | 2 | 17 | -1 | 0
CC(C)(O)C#Cc1ccc([C@@H]2[C@H]3CN(S(C)(=O)=O)CCCCN3[C@H]2CO)cc1 | 0 | · | -3 | · | ·
Cc1ccc(C(=O)c2ncc[nH]2)cc1 | 0 | -3 | 0 | 52* | ·
COCCN1C(=O)c2ccccc2C1c1nnnn1-c1ccc2c(c1)OCCO2 (stereo not drawn) | 4 | · | · | -8 | 9
Cc1ccc2oc3c(c(=O)c2c1)C(c1cccc(Cl)c1)N(CCCN1CCOCC1)C3=O (stereo not drawn) | 1 | · | -2 | 55* | ·
O=[N+]([O-])c1cc(Cl)c(O)c2ncccc12 | 0 | 6 | · | -3 | 8
CN1CCN(c2ncnc3c2ncn3[C@H]2CN(Cc3ccc(Cl)cc3)C[C@@H](CO)O2)CC1 | · | 19 | 3 | 35* | ·
COc1nnc(-c2ccc(N3CCOCC3)c(NC(=O)c3ccccc3)c2)c2ccccc12 | · | · | 2 | · | ·
CC(C)Cn1c(N)c(C(=O)COC(=O)c2cc(-c3ccccc3)nc3ccccc23)c(=O)n(C)c1=O | 0 | -1 | 0 | 30* | ·
C[C@@H]1CN([C@@H](C)CO)C(=O)Cc2cc(NS(=O)(=O)c3ccc(Cl)cc3)ccc2O[C@H]1CN(C)S(=O)(=O)c1ccc(Cl)cc1 | 1 | 0 | -1 | -14 | 2
C[C@@H]1CN([C@@H](C)CO)C(=O)c2cccc(NS(=O)(=O)c3cn(C)cn3)c2O[C@@H]1CN(C)Cc1ccc(C(F)(F)F)cc1 | -14 | -2 | -2 | 22* | 1
Cc1ccc([C@@H]2[C@@H]3C(=O)N(c4ccccc4)C(=O)[C@@H]3[C@]3(C)C(=O)N(CC4CC4)CC(=O)N23)o1 | 0 | 2 | -3 | 50* | -1
O=CN1CCN(S(=O)(=O)c2ccc(Cl)c(C(=O)O)c2)CC1 | 1 | 8 | · | -3 | -4
C[C@H]1CN([C@@H](C)CO)C(=O)Cc2cc(NS(=O)(=O)c3ccc(Cl)cc3)ccc2O[C@@H]1CN(C)Cc1ccc2c(c1)OCO2 | 0 | 1 | 3 | 23* | 6
COc1cccc(NC(=O)N2CC(=O)N3[C@@H](CO)[C@@H](c4ccc(C#CCC5CCCC5)cc4)[C@@H]3C2)c1 | 0 | -1 | · | 1 | 17*
C[C@@H]1CCCCO[C@@H](CN(C)Cc2ccc(C(F)(F)F)cc2)[C@H](C)CN([C@H](C)CO)C(=O)c2cc(NC(=O)Cc3ccccc3)ccc2O1 | 1 | -6 | -1 | 40* | 3
Cc1ccccc1S(=O)(=O)N[C@H]1CC[C@@H](CCn2cc(-c3ccccc3)nn2)O[C@H]1CO | 0 | 9 | 11 | 4 | 7
NC(=S)N=Nc1c(O)n(Cc2ccccc2)c2ccccc12 | · | 1 | -1 | 63* | 6
C[C@@H]1CCCCO[C@H](CN(C)S(=O)(=O)c2ccccc2)[C@@H](C)CN([C@@H](C)CO)C(=O)c2cc(NC(=O)C3CCCCC3)ccc2O1 | 0 | 1 | 3 | -2 | 16*
COc1ccc(OCC(O)CNC(=O)c2ccccc2)cc1 (stereo not drawn) | 77* | · | · | 4 | ·
O=S(=O)(O)C(c1ccccc1)C1(O)CCCCC1 (stereo not drawn) | 0 | -1 | -7 | 1 | ·
O=C(CCNC(=O)C1CCN(S(=O)(=O)c2ccccc2)CC1)NCc1ccccn1 | 0 | -1 | -8 | -1 | -5
N#Cc1ccccc1CSc1nc2ccc(NC(=O)c3ccccc3C(=O)O)cc2s1 | · | 3 | · | 13 | -3
CCS(=O)(=O)Nc1ccc2c(c1)C(=O)N(C)C[C@H](OC)[C@H](C)CN(C(=O)COC)[C@@H](C)CO2 | 0 | 0 | -2 | -7 | -3
SMILES | E-sel inducer | ERAP1 HTS inh | PglD inh | DENV2 CPE rescue | SIRT5 block
CCOc1ccc(C(C)C)cc1S(=O)(=O)n1ccnc1C | -2 | 3 | -4 | 4 | 17*
CCN1C(=O)[C@H]2[C@@H](c3ccccc3)N[C@]3(CCCN(Cc4ccccc4)C3=O)[C@H]2C1=O | 0 | -1 | 0 | -2 | 24*
O=C(CCCN1C(=O)/C(=C/c2ccco2)SC1=S)Nc1cccc(C(=O)O)c1 | · | 32* | · | 1 | 42*
CCCn1c(CN2CCN(C(=O)OCC)CC2)nc2cc(NC(C)=O)ccc21 | 0 | -9 | -3 | 8 | 17*
Cc1csc2ncnc(NC3CCN(Cc4ccccc4)CC3)c12 | -4 | -4 | 6 | -10 | -1
COC(=O)c1sccc1NC(=O)c1cccc(Cl)c1 | -4 | 1 | · | ? | -3
CN(Cc1ccsc1)C(=O)CCc1nnc(CCCc2ccccc2)o1 | 27* | · | 1 | 2 | -2
COc1cccc(S(=O)(=O)N2CC3(CN[C@H](CO)c4c3c3ccc(OC)cc3n4C)C2)c1 | -1 | 0 | · | -8 | -2
CC1(C(=O)NS(=O)(=O)Cc2cccc(Cl)c2)CCN1C(=O)c1ccc(C2CCCCC2)cc1 (stereo not drawn) | 0 | 5 | 0 | 90* | ·
O=C(CCN1C(=O)c2ccccc2C1=O)NCc1ccc(F)cc1 | · | 2 | 4 | -5 | 0
C[C@H]1CN([C@@H](C)CO)C(=O)Cc2cc(NS(=O)(=O)c3ccccc3)ccc2O[C@H]1CN(C)Cc1ccc(Oc2ccccc2)cc1 | 0 | 0 | 5 | ? | 4
CN(C)S(=O)(=O)c1ccc(C(=O)OCC2CC2(Cl)Cl)cc1 (stereo not drawn) | 0 | -3 | -2 | 0 | -3
C[C@@H]1CN([C@H](C)CO)C(=O)c2cccc(NC(=O)Nc3ccccc3)c2O[C@H]1CN(C)Cc1ccncc1 | 0 | 0 | 0 | -7 | -1
O=C(O)CN1C(=O)/C(=C\c2cccc(OCc3ccc(Cl)cc3Cl)c2)SC1=S | · | 4 | -1 | -6 | 15*
CCOC(=O)[C@H]1[C@H]2COc3ccc(OC)cc3[C@@H]2N2C(=O)CN(Cc3ccco3)C(=O)[C@@]12C | 0 | · | 5 | -9 | ·
CN1CCCC1CCNc1ccc2sc3ccccc3c(=O)c2c1 (stereo not drawn) | 2 | · | -6 | 27* | ·
C[C@H]1CCCCO[C@@H](CN(C)Cc2ccc3c(c2)OCO3)[C@@H](C)CN([C@@H](C)CO)C(=O)c2cc(NC(=O)Cc3ccccc3)ccc2O1 | 0 | · | 2 | -7 | ·
OC[C@@H]1CN(Cc2ccco2)C[C@H](n2cnc3c(NC4CCCC4)ncnc32)O1 | 0 | -3 | 4 | -7 | ·
CCS(=O)(=O)Nc1ccc2c(c1)C(=O)N(C)C[C@H](OC)[C@H](C)CN[C@H](C)CO2 | 0 | 0 | -2 | 21* | -7
